{
  "source": "the M2OR odorant receptor database",
  "details_in_all_cases": "stereoisomer not certain",
  "key": {"UniProt Q8VGV7": {"molecular_target": "T1, UniProt Q8VGV7", "T1 sequence (whole entry)": "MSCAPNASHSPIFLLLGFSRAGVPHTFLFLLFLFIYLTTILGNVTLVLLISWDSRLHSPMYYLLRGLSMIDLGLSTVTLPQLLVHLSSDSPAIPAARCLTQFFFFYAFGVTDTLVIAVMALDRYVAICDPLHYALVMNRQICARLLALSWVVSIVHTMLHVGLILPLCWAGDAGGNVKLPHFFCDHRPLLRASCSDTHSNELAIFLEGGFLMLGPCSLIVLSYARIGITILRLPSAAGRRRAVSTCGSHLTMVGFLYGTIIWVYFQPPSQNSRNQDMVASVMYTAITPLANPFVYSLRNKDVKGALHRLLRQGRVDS", "summary_of_the_method": "(§1)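 Transient luciferase assays in mammalian cell lines were common, though methods varied by source. The values come from published papers and their supplementary material, with extra details from the original authors when needed. Responsive refers to a measured signal the original authors judged statistically different from baseline, and non-responsive (inactive) to the remainder.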"}, "UniProt Q8VGX3": {"molecular_target": "T2, UniProt Q8VGX3", "T2 sequence (whole entry)": "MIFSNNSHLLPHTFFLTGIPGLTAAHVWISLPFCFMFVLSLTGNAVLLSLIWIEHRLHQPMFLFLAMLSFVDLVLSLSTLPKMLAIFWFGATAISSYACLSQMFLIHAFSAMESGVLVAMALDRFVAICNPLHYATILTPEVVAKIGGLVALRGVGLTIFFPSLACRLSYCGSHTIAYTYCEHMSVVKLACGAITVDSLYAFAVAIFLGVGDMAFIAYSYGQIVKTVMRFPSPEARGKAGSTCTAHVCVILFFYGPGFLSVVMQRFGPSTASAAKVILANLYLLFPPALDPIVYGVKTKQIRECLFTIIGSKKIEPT", "summary_of_the_method": "as §1"}, "UniProt Q8VGX5": {"molecular_target": "T3, UniProt Q8VGX5", "T3 sequence (whole entry)": "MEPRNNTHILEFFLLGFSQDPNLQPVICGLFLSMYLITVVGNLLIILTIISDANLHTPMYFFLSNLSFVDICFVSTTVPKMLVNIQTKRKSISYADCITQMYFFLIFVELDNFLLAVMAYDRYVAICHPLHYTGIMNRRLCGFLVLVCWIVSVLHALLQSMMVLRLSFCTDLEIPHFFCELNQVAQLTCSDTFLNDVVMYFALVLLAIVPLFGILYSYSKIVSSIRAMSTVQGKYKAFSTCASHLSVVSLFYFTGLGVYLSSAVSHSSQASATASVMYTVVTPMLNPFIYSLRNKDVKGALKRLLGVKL", "summary_of_the_method": "as §1"}, "UniProt Q8VGX8": {"molecular_target": "T4, UniProt Q8VGX8", "T4 sequence (whole entry)": "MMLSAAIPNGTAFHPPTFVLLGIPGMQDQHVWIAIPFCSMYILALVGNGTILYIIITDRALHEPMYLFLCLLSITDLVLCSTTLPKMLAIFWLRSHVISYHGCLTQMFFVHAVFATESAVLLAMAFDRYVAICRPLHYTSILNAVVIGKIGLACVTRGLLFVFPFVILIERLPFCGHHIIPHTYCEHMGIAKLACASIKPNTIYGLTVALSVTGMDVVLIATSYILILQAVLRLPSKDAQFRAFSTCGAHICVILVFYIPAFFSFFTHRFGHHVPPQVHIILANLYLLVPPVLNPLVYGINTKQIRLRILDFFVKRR", "summary_of_the_method": "as §1"}, "UniProt Q8VGY6": {"molecular_target": "T5, UniProt Q8VGY6", "T5 sequence (whole entry)": "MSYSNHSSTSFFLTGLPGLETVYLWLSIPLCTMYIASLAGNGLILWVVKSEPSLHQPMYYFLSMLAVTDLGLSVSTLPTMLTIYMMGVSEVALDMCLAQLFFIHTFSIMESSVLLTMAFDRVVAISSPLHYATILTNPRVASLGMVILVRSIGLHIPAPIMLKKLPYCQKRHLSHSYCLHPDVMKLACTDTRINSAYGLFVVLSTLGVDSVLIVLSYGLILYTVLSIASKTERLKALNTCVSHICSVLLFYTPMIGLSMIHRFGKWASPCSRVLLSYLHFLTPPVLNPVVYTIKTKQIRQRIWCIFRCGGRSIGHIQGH", "summary_of_the_method": "as §1"}, "UniProt Q8VGZ2": {"molecular_target": "T6, UniProt Q8VGZ2", "T6 sequence (whole entry)": "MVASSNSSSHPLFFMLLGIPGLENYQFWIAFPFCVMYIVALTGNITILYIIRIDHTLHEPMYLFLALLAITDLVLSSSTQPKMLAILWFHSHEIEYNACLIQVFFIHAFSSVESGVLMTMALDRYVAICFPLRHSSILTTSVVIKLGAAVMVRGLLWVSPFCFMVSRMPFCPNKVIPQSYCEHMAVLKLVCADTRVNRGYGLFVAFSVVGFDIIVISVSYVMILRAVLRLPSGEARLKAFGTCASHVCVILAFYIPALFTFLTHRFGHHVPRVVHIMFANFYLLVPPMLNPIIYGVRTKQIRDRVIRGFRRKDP", "summary_of_the_method": "as §1"}, "UniProt Q8VGZ7": {"molecular_target": "T7, UniProt Q8VGZ7", "T7 sequence (whole entry)": "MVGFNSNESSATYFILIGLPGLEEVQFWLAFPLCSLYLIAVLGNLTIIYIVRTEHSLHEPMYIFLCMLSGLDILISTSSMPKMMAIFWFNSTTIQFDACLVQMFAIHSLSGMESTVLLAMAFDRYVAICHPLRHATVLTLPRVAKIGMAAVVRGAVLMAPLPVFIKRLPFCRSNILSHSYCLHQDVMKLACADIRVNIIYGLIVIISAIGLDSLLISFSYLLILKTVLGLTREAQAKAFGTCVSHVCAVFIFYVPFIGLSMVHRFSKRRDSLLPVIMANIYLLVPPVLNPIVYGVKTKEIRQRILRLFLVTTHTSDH", "summary_of_the_method": "as §1"}, "UniProt Q8VH10": {"molecular_target": "T8, UniProt Q8VH10", "T8 sequence (whole entry)": "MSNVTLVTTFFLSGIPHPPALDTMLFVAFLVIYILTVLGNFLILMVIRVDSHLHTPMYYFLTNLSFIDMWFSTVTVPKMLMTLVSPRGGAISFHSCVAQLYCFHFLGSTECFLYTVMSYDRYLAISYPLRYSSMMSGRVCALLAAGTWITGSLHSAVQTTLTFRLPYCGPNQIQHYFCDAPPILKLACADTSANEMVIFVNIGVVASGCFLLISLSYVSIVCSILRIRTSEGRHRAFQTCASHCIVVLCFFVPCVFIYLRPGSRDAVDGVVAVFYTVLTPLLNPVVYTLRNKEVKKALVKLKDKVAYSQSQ", "summary_of_the_method": "as §1"}, "UniProt Q8VH16": {"molecular_target": "T9, UniProt Q8VH16", "T9 sequence (whole entry)": "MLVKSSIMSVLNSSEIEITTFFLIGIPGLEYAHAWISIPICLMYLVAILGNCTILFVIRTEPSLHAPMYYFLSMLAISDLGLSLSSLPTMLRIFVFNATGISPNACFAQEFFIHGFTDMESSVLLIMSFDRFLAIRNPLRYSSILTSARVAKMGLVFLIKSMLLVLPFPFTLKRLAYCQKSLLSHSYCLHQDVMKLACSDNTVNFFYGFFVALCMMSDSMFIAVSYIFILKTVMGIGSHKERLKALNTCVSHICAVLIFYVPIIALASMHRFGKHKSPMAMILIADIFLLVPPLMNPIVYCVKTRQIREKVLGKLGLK", "summary_of_the_method": "as §1"}, "UniProt Q8VH20": {"molecular_target": "T10, UniProt Q8VH20", "T10 sequence (whole entry)": "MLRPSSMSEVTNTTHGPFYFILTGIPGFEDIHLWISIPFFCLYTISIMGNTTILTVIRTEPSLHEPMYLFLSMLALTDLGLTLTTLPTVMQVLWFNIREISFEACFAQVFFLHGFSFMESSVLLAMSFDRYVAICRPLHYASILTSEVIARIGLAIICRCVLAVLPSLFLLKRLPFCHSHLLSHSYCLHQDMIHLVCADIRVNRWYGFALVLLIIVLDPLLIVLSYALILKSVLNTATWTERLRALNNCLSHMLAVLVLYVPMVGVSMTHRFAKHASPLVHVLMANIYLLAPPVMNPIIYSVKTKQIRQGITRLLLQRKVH", "summary_of_the_method": "as §1"}},
  "data": [
    {"smiles": "C=CCOC(=O)Cc1ccccc1", "values": [
      {"measurement": "odorant receptor agonist call", "setting": "UniProt Q8VGV7", "value": "inactive"},
      {"measurement": "odorant receptor agonist call", "setting": "UniProt Q8VGX3", "value": "inactive"},
      {"measurement": "odorant receptor agonist call", "setting": "UniProt Q8VGX5", "value": "active"},
      {"measurement": "odorant receptor agonist call", "setting": "UniProt Q8VGX8", "value": "inactive"},
      {"measurement": "odorant receptor agonist call", "setting": "UniProt Q8VGY6", "value": "inactive"},
      {"measurement": "odorant receptor agonist call", "setting": "UniProt Q8VGZ2", "value": "inactive"},
      {"measurement": "odorant receptor agonist call", "setting": "UniProt Q8VGZ7", "value": "inactive"},
      {"measurement": "odorant receptor agonist call", "setting": "UniProt Q8VH10", "value": "active"},
      {"measurement": "odorant receptor agonist call", "setting": "UniProt Q8VH16", "value": "inactive"},
      {"measurement": "odorant receptor agonist call", "setting": "UniProt Q8VH20", "value": "inactive"}
    ]}
  ]
}
